Residue numbers refer to the chain shown, from its start. Names may count otherwise. Each block holds one molecule with its values, some of them ahead of it. Where a SMILES comes first, the peptide text is derived from it.
Experiments:
[1] = test system: FXa-induced clotting of PS-depleted plasma (PSdP); assay: FXa-1-stage clotting assay without exogenous PL; format: cell-based, human; conditions: no exogenous PL, base clotting time 98 sec
Outline: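 Human PS-depleted plasma mixed with HBS-BSA containing purified human PS (up to 379 nM) with or without neutralizing mAb S4, plus FXa. No exogenous phospholipid added. Incubated 3 min at 37°C, recalcified with CaCl2 (33 mM stock), and clotting time measured on a coagulometer. FXa standard curves without PS (up to 19 pM as 100%) converted clotting times to % FXa activity.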

[2] = target: T1, prothrombinase (FXa/FVa/PL) (Homo sapiens, UniProt P00742+P12259); conditions: ref [9], cited from earlier work
[3] = test system: platelet and fibrin deposition; conditions: PS infused without APC; ref [15]; cited from earlier work
mAb S4 = assay: Binding of mAb S4 to immobilized peptides; conditions: peptide coated at 20 μM, mAb S4 26 nM, anti-mouse IgG detection
Outline: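 Wells coated with peptide and blocked with I-Block; mAb S4 at 26 nM incubated in the wells. Bound antibody detected with anti-mouse IgG, then biotinylated secondary antibody, streptavidin-alkaline phosphatase and phosphatase substrate. Wash solution was HBS with 0.1% porcine skin gelatin and 2 mM CaCl2. Signal from noncoated blocked wells subtracted from coated wells.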

Factor Xa (Homo sapiens) = Factor Xa (Homo sapiens) (UniProt P00742); conditions: cited from earlier work
Factor Va (Homo sapiens) = Factor Va (Homo sapiens) (UniProt P12259); conditions: cited from earlier work
[4] = target: T1, prothrombinase (FXa/FVa/PL); assay: Purified component prothrombinase assay with FVa and PL; format: biochemical; conditions: for FVa-dependent inhibition of prothrombinase activity: peptide preincubated 10 min with FVa/FXa/PL
prothrombinase (FXa/FVa) = assay: Purified component prothrombinase assay with FVa, without PL; format: biochemical, human; conditions: absence of PL; data not shown
Factor Va [5] = target: T2, Factor Va (human, UniProt P12259 29-737; P12259 1574-2224); assay: ELISA
T2 sequence (looked up) 1: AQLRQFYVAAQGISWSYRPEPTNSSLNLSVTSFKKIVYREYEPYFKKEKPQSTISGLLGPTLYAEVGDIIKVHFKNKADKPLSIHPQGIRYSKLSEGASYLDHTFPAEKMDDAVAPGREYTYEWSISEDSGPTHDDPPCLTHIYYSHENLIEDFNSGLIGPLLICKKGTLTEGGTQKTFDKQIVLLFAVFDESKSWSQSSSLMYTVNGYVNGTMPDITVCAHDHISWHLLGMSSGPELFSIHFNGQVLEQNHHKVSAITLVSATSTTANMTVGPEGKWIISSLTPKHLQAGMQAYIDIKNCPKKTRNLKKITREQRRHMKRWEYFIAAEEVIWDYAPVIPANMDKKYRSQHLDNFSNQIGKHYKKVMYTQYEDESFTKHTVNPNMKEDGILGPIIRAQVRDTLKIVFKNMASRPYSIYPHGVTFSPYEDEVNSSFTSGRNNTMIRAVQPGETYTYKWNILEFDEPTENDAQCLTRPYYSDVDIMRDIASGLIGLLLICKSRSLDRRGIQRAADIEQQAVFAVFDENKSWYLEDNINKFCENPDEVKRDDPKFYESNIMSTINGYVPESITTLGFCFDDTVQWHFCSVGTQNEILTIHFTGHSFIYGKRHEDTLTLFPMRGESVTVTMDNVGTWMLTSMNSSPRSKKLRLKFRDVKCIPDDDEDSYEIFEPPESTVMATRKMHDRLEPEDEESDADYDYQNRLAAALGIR
T2 sequence (looked up) 2: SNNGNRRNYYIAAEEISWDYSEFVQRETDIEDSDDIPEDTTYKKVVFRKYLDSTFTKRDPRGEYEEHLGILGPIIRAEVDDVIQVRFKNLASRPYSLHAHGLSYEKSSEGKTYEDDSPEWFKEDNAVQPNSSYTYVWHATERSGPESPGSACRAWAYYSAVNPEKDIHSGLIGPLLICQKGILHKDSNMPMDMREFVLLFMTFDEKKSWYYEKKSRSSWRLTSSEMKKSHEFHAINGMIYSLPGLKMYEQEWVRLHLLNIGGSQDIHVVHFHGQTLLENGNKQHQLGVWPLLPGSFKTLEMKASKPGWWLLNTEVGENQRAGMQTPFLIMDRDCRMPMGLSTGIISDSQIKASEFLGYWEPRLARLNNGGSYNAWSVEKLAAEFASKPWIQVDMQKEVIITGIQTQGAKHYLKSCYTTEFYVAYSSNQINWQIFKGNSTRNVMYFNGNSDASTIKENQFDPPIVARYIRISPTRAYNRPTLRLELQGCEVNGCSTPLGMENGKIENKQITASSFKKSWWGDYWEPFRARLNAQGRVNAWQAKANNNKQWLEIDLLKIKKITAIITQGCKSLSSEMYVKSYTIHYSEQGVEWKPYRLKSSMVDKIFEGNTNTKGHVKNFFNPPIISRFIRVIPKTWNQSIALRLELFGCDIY

Factor Va [6] = target: T2, Factor Va; assay: ELISA; remark: listed apart in the source
Factor Va [7] = target: T2, Factor Va; assay: ELISA; remark: listed apart in the source
[8] = Thr37 to Met mutation; ref [28]; cited from earlier work
[9] = test system: activated protein C (APC); conditions: Thr37 to Met mutation; ref [28]; cited from earlier work
FXa = conditions: recombinant; ref [39]; cited from earlier work
FVa = conditions: recombinant; ref [39]; cited from earlier work
APC = conditions: recombinant; ref [39]; cited from earlier work

T1 sequence (P00742 41-179 partner limits assumed, one chain of several): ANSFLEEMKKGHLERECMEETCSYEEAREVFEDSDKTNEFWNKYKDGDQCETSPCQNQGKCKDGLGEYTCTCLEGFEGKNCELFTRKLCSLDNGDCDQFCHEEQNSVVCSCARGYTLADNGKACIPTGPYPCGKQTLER
T1 sequence (P00742 235-488 partner limits assumed, one chain of several): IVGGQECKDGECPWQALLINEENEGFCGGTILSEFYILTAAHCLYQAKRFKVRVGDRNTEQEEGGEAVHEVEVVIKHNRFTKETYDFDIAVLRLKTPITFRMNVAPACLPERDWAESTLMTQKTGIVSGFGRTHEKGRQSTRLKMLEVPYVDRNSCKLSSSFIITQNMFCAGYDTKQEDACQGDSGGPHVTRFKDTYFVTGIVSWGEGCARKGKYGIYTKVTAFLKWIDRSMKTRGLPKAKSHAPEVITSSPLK
Sequence of Factor Xa (Homo sapiens) (P00742 235-488): as the sequence (P00742 235-488 partner limits assumed, one chain of several) above

Molecule: PS: immunoaffinity-purified free plasma protein S retaining Zn^2+
Maximal prolongation of clotting time by PS [1]: 95 s | Vmax alteration by PS ([2]; at 60% inhibition): 2.2 fold | Km alteration by PS [2]: 2 fold | Inhibition of platelet and fibrin deposition [3]: inhibited platelet and fibrin deposition

Binding of mAb S4 to immobilized peptide (mAb S4): detected
Molecule: 54–67: peptide representing PS residues 54–67 (TSR) (GLFTAARQSTNAYP; UniProt P07225 95-108, looked up, fragment)

Molecule: Protein S (from UniProt P07225)
Kd (Factor Xa (Homo sapiens)): 18 nM | Kd (Factor Va (Homo sapiens)): 33 nM

FVa-dependent inhibition of prothrombinase activity [4]: did not inhibit prothrombinase
Molecule: PSP48: 14-mer peptide, PS residues 48–61 (LRSFQTGLFTAARQ; UniProt P07225 89-102, looked up, fragment)

FVa-dependent inhibition of prothrombinase activity [4]: did not inhibit prothrombinase
Molecule: PSP30: 14-mer peptide, PS residues 30–43 (VFENDPETDYFYPK; UniProt P07225 71-84, looked up, fragment)

IC50 [4]: 11 µM | Inhibition of prothrombinase ([4]; 40 μM peptide): 90%
Molecule: CC(C)C[C@H](NC(=O)[C@H](CS)NC(=O)[C@@H](NC(=O)[C@H](CC(C)C)NC(=O)[C@H](Cc1ccc(O)cc1)NC(=O)[C@H](CCCCN)NC(=O)[C@@H]1CCCN1C(=O)[C@H](Cc1ccc(O)cc1)NC(=O)[C@H](Cc1ccccc1)NC(=O)[C@H](Cc1ccc(O)cc1)NC(=O)[C@H](CC(=O)O)NC(=O)[C@@H](N)[C@@H](C)O)C(C)C)C(=O)N[C@@H](CCCNC(=N)N)C(=O)N[C@@H](CO)C(=O)O [PSP37, TDYFYPKYLVCLRS] (H-TDYFYPKYLVCLRS-OH)

Molecule: Phospholipase A2
Effect of phospholipase A2 on PS inhibition (prothrombinase (FXa/FVa)): no effect on PS inhibition | Effect of phospholipase A2 on prothrombinase activity (prothrombinase (FXa/FVa)): no effect on prothrombinase activity | Effect of phospholipase A2 on prothrombinase activity ([4]; mixtures that contained PL, data not shown): greatly diminished

Kd (Factor Va [5]): 14 nM | IC50 (Factor Va [6]): 15 µM
Molecule: TDYFYPKYLVCLRS [Peptide PSP37 (protein S residues 37-50)]

binding result (Factor Va [7]): binds
B1: Protein S (natural protein, human, UniProt P07225 42-676, looked up)
chain: ANSLLEETKQGNLERECIEELCNKEEAREVFENDPETDYFYPKYLVCLRSFQTGLFTAARQSTNAYPDLRSCVNAIPDQCSPLPCNEDGYMSCKDGKASFTCTCKPGWQGEKCEFDINECKDPSNINGGCSQICDNTPGSYHCSCKNGFVMLSNKKDCKDVDECSLKPSICGTAVCKNIPGDFECECPEGYRYNLKSKSCEDIDECSENMCAQLCVNYPGGYTCYCDGKKGFKLAQDQKSCEVVSVCLPLNLDTKYELLYLAEQFAGVVLYLKFRLPEISRFSAEFDFRTYDSEGVILYAESIDHSAWLLIALRGGKIEVQLKNEHTSKITTGGDVINNGLWNMVSVEELEHSISIKIAKEAVMDINKPGPLFKPENGLLETKVYFAGFPRKVESELIKPINPRLDGCIRSWNLMKQGASGIKEIIQEKQNKHCLVTVEKGSYYPGSGIAQFHIDYNNVSSAEGWHVNVTLNIRPSTGTGVMLALVSGNNTVPFAVSLVDSTSEKSQDILLSVENTVIYRIQALSLCSDQQSHLEFRVNRNNLELSTPLKIETISHEDLQRQLAVLDKAMKAKVATYLGGLPDVPFSATPVNAFYNGCMEVNINGVQLDLDEAISKHNDIRAHSCPSVWKKTKNS

B2: T37M PS: recombinant PS with mutation of Thr37 to Met (protein, UniProt P07225 42-676, looked up, variant T37M)
Vitamin K-dependent protein S: B1 chain with T37M
Affinity for phospholipids [8]: diminished affinity for phospholipids | Decrease in APC cofactor activity [9]: 3.6 fold

B3: K155E PS: recombinant K155E PS, prevalent Japanese mutation (protein, UniProt P07225 42-676, looked up, variant K155E)
Vitamin K-dependent protein S: B1 chain with K155E
Binding to FXa (FXa): defective binding to FXa and to APC | Binding to FVa (FVa): normal binding to FVa | Binding to APC (APC): defective binding to FXa and to APC

Source: paper PMC3733499 (Thrombosis and haemostasis, 2013)
